This passage reports IC50 and Ratio results from ChEMBL document CHEMBL1138845, “Design of non-nucleoside inhibitors of HIV-1 reverse transcriptase with improved drug resistance properties. 2” (J Med Chem, 2004).

pIC50: −log10 of the molar value.

Assay [1] concerns HeLa. Kind of assay: Inhibitory concentration against human immunodeficiency virus type 1 (with K103N/G190A resistant mutation) was determined in HeLa-CD4 MAGI assay. In kind it is functional, cell-based. The method in brief:
(§1)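 Tested against a panel of recombinant, isogenic HIV-1 viruses, wild type and NNRTI-resistant strains carrying engineered single or double RT mutations. The readout was IC50.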

The test system of assay [2] is HeLa. Nature of the assay: Inhibitory concentration against human immunodeficiency virus type 1 (with K103N/V108I resistant mutation) was determined in HeLa-CD4 MAGI assay. It is filed as functional, cell-based. The method in brief:
as §1

The subject of assay [3] is HeLa. Nature of the assay: Inhibitory concentration against human immunodeficiency virus type 1 (with K103N/Y181C resistant mutation) was determined in HeLa-CD4 MAGI assay. It is filed as functional, cell-based. The method in brief:
as §1

In assay [4] the test system is HeLa. Nature of the assay: Inhibitory concentration against human immunodeficiency virus type 1 (with V106A/Y181C resistant mutation) was determined in HeLa-CD4 MAGI assay. It is filed as functional, cell-based. A digest of the protocol: as §1
In assay [5] the test system is HeLa. Kind of assay: Inhibitory concentration against human immunodeficiency virus type 1 (with V108I/Y181C resistant mutation) was determined in HeLa-CD4 MAGI assay. In kind it is functional, cell-based. The method in brief:
as §1

Assay [6] has as its system MT4. Nature of the assay: Ratio of cytotoxic concentration to that of inhibitory concentration as selectivity index was determined by MT-4 assay. It is filed as functional, Homo sapiens. The method in brief: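 Index is the IC50 in uninfected MT4 cells divided by the antiviral IC50 in MT4 cells infected with wild-type HIV-1 or the nevirapine-resistant strain carrying RT mutation Y181C.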

For assay [7], the system named is MT4. Nature of the assay: Inhibitory concentration against wild type human immunodeficiency virus type 1 was determined by MT-4 assay. In kind it is functional, cell-based.
Assay [8] concerns Human immunodeficiency virus 1. Kind of assay: Inhibitory concentration against wild type human immunodeficiency virus type 1 was determined by recombinant virus assay. In kind it is functional, organism-based. A digest of the protocol:
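Isogenic recombinant HIV-1 carrying wild-type RT, tested in parallel with a panel of NNRTI-resistant RT mutants built on the same background; activity reported as IC50.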

Assay [9] deals with MT4. Kind of assay: Inhibitory concentration against nevirapine resistant strain (with Y181C mutation in HIV-1 RT gene) of human immunodeficiency virus type 1 was determined by MT-4 assay. In kind it is functional, cell-based.
For assay [10], the system named is HeLa. Kind of assay: Inhibitory concentration against human immunodeficiency virus type 1 (with G190A resistant mutation) was determined in HeLa-CD4 MAGI assay. It is filed as functional, cell-based. The method in brief:
as §1

In assay [11] the test system is HeLa. Nature of the assay: Inhibitory concentration against human immunodeficiency virus type 1 (with K103N resistant mutation) was determined in HeLa-CD4 MAGI assay. It is filed as functional, cell-based. A digest of the protocol:
as §1

For assay [12], the system named is HeLa. Nature of the assay: Inhibitory concentration against human immunodeficiency virus type 1 (with V106A resistant mutation) was determined in HeLa-CD4 MAGI assay. It is filed as functional, cell-based. The method in brief: as §1
The test system of assay [13] is HeLa. Nature of the assay: Inhibitory concentration against human immunodeficiency virus type 1 (with V108I resistant mutation) was determined in HeLa-CD4 MAGI assay. In kind it is functional, cell-based. The method in brief:
as §1

Assay [14] relates to HeLa. Kind of assay: Inhibitory concentration against human immunodeficiency virus type 1 (with Y181C resistant mutation) was determined in HeLa-CD4 MAGI assay. In kind it is functional, cell-based. The method in brief: as §1
Assay [15] has as its system HeLa. Nature of the assay: Inhibitory concentration against human immunodeficiency virus type 1 (with Y188C resistant mutation) was determined in HeLa-CD4 MAGI assay. In kind it is functional, cell-based. The method in brief: as §1

Regarding `CCOc1c(O)nc2ccc(Cl)cc2c1OCC1CCC1`, the pIC50 is less than 5.70 in the assay on HeLa [1]; less than 5.70 in the assay with HeLa [2]; less than 5.70 in the assay with HeLa [3]; less than 5.70 in the assay with HeLa [4]; less than 5.70 in the assay on HeLa [5]; 6.54 in the assay with MT4 [7]. Further, the pIC50 in [8] is 6.47; in the assay on MT4 [9], 5.68; in the assay on HeLa [10], 6.77; in the assay on HeLa [11], less than 5.70; in the assay on HeLa [12], less than 5.70; in the assay on HeLa [13], 6.05. For the same compound, the values for the pIC50 in the assay on HeLa [14] and in the assay on HeLa [15] were less than 5.70 and 6.41, respectively. Besides, the Ratio in the assay with MT4 [6] was greater than 8000.

`N#Cc1c(O)nc2ccccc2c1OCC1CCC1`: the negative logarithm of the IC50 (pIC50) in the assay on HeLa [1] is less than 5.70; with HeLa [2] it was less than 5.70; in the assay with HeLa [3], less than 5.70; in the assay with HeLa [4] it was less than 5.70; in the assay with HeLa [5] it was less than 5.70; with MT4 [7], less than 5.10. Besides, the pIC50 in [8] was less than 5.70; in the assay on MT4 [9], less than 5.10; in the assay with HeLa [10] it was less than 5.70; in the assay on HeLa [11] it was less than 5.70; with HeLa [12], less than 5.70; in the assay on HeLa [13], less than 5.70. Also, the pIC50 in the assay on HeLa [14] and with HeLa [15] was less than 5.70 throughout. Further, in the assay with MT4 [6], the Ratio was greater than 8000.

For the compound `CCc1c(O)nc2ccc(F)cc2c1OCC1CCC1`, the pIC50 is 5.96 in the assay with HeLa [1]; less than 5.70 in the assay on HeLa [2]; less than 5.70 in the assay with HeLa [3]; less than 5.70 with HeLa [4]; 6.06 with HeLa [5]; 7.41 in the assay on MT4 [7]. For the same compound, the pIC50 in [8] was 7.05; in the assay with MT4 [9] it was 6.64; in the assay on HeLa [10] it was 6.96; in the assay on HeLa [11], 6.57; with HeLa [12], 5.77; in the assay with HeLa [13] it was 6.60. In addition, the negative-log IC50 (pIC50) in the assay with HeLa [14] was 6.41; in the assay with HeLa [15], 6.89. For the same compound, the Ratio with MT4 [6] is given as greater than 8000.

On to `CC(C)c1c(O)nc2ccc(Cl)cc2c1OCC1CCC1`, for which the negative-log IC50 (pIC50) with HeLa [1] is 6.25; in the assay on HeLa [2], less than 5.70; with HeLa [3], less than 5.70; with HeLa [4], 5.72; in the assay on HeLa [5], 6.36; in the assay on MT4 [7], 7.54. Moreover, the pIC50 in assay [8] was 7.82; with MT4 [9], 6.64; in the assay with HeLa [10], 8.05; with HeLa [11], 6.25; in the assay with HeLa [12] it was 6.42; in the assay with HeLa [13] it was 7.10. Moreover, the negative-log IC50 (pIC50) in the assay with HeLa [14] is 6.68; in the assay on HeLa [15] it was 7.49. Further, in the assay on MT4 [6], the Ratio is recorded as greater than 500.

`CCOc1c(O)nc2ccc(F)cc2c1OCC1CCC1`: the pIC50 is less than 5.70 in the assay on HeLa [1]; less than 5.70 in the assay on HeLa [2]; less than 5.70 with HeLa [3]; less than 5.70 with HeLa [4]; less than 5.70 in the assay on HeLa [5]; 6.33 in the assay with MT4 [7]. Also, the pIC50 was 6.24 in [8]; 5.97 in the assay on MT4 [9]; 7.07 in the assay with HeLa [10]; less than 5.70 in the assay with HeLa [11]; less than 5.70 in the assay on HeLa [12]; 5.82 with HeLa [13]. Further, the negative-log IC50 (pIC50) is less than 5.70 in the assay on HeLa [14] and 6.44 with HeLa [15]. Besides, the Ratio in the assay on MT4 [6] is given as greater than 8000.

On to `CCCc1c(O)nc2ccc(Cl)cc2c1OCC1CCC1`, for which the pIC50 in the assay with HeLa [1] is 5.89; in the assay with HeLa [2], less than 5.70; with HeLa [3] it was less than 5.70; in the assay with HeLa [4], 6.20; with HeLa [5] it was 6.22; in the assay on MT4 [7], 7.14. For the same compound, the pIC50 in assay [8] is 7.44; with MT4 [9] it was 6.41; with HeLa [10], 7.82; with HeLa [11], 6.01; in the assay on HeLa [12], 6.91; in the assay with HeLa [13], 7.11. Also, the negative-log IC50 (pIC50) in the assay on HeLa [14] was less than 5.70; with HeLa [15], 7.80. For the same compound, in the assay with MT4 [6], the Ratio is reported as greater than 40000.

Take `CCCc1c(O)nc2ccc(F)cc2c1OCC1CCC1`: the pIC50 with HeLa [1] is less than 5.70; in the assay on HeLa [2] it was less than 5.70; in the assay on HeLa [3] it was less than 5.70; in the assay with HeLa [4] it was 5.77; with HeLa [5], 6.25; in the assay on MT4 [7], 7.16. Besides, the negative-log IC50 (pIC50) in [8] is 7.20; with MT4 [9], 6.72; in the assay with HeLa [10], 7.34; with HeLa [11] it was 5.74; in the assay with HeLa [12], 5.77; in the assay on HeLa [13], 6.54. Also, the pIC50 in the assay with HeLa [14] is 6.62; with HeLa [15] it was 7.22. Moreover, the Ratio with MT4 [6] is recorded as greater than 8000.

On to `CC(C)c1c(O)nc2ccc(F)cc2c1OCC1CCC1`, for which the pIC50 with HeLa [1] is 6.28; with HeLa [2] it was less than 5.70; with HeLa [3], less than 5.70; with HeLa [4], less than 5.70; in the assay with HeLa [5] it was 6.15; in the assay on MT4 [7], 7.59. The negative logarithm of the IC50 (pIC50) was 7.31 in assay [8]; 6.64 in the assay on MT4 [9]; 7.80 with HeLa [10]; 5.77 with HeLa [11]; 5.72 in the assay with HeLa [12]; 6.36 in the assay with HeLa [13]. The results for the negative logarithm of the IC50 (pIC50) in the assay on HeLa [14] and in the assay with HeLa [15] were 6.55 and 7.52, respectively. Also, in the assay on MT4 [6], the Ratio is greater than 500.

For `CCCc1c(O)nc2cc(OC)ccc2c1OCC1CCC1`, the negative logarithm of the IC50 (pIC50) with HeLa [1] is less than 5.70; with HeLa [2], less than 5.70; in the assay with HeLa [3], less than 5.70; in the assay on HeLa [4], less than 5.70; in the assay with HeLa [5], less than 5.70; in the assay on MT4 [7], less than 5.10. Moreover, the pIC50 is less than 5.70 in assay [8]; less than 5.10 in the assay on MT4 [9]; less than 5.70 with HeLa [10]; less than 5.70 in the assay with HeLa [11]; less than 5.70 with HeLa [12]; less than 5.70 with HeLa [13]. Besides, the pIC50 in the assay on HeLa [14] and with HeLa [15] was less than 5.70 in each case. In the assay with MT4 [6], the Ratio was greater than 8000.
